Measured values published in ChEMBL document CHEMBL4732035, “Design, synthesis, crystal structure and anti-plasmodial evaluation of tetrahydrobenzo[4,5]thieno[2,3-d]pyrimidine derivatives” (RSC Med Chem, 2021).

Experiments:
[1] = tested on: HeLa; assay: Cytotoxicity against human HeLa cells assessed as reduction in cell viability preincubated for 24 hrs measured after 4 hrs by MTT assay; assay type: functional, cell-based
Outline: (§1)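 Cells were grown in DMEM with 10% fetal bovine serum, seeded at 1 × 10^4 cells per well and left 24 h at 37 °C to adhere. A range of compound concentrations was added for 24 h. Medium was then removed, MTT solution (4 mg mL−1) added for 4 h, and formazan dissolved in DMSO. Survival was expressed against untreated wells, and IC50 was fitted by log(inhibitor)–response nonlinear regression from three independent experiments.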

[2] = tested on: A549; assay: Cytotoxicity against human A549 cells assessed as reduction in cell viability preincubated for 24 hrs measured after 4 hrs by MTT assay; assay type: functional, cell-based; outline: as §1
[3] = tested on: Plasmodium falciparum; assay: Antiplasmodial activity against chloroquine-resistant Plasmodium falciparum W2 assessed as growth inhibition after 48 hrs by flow cytometer; assay type: functional, organism-based; conditions: W2, 48 h
Outline: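 Ring-stage W2 cultures in microwells exposed 48 h to a range of compound concentrations, added from DMSO stocks. Parasites then fixed in 1% formaldehyde/PBS pH 7.4 (48 h, RT) and stained with YOYO-1 (1 nM) in 0.1% Triton X-100/PBS. Parasitemia counted by flow cytometry (forward scatter vs fluorescence). IC50 fitted from % parasitemia vs untreated controls (R2 >0.95).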

[4] = Selectivity index, ratio of IC50 for human HeLa cells to IC50 for chloroquine-resistant Plasmodium falciparum W2; assay type: toxicity; conditions: read-out: Selectivity Index
Outline: (§2)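 Selectivity index is cell-line IC50 (A549 for line 2, HeLa for line 3) divided by W2 IC50. Cells grown in DMEM with 10% FBS, seeded at 1 × 10^4 per well and allowed to adhere 24 h at 37 °C. They were then exposed to graded concentrations for 24 h. MTT (4 mg/mL) was added for 4 h and formazan dissolved in DMSO. IC50 from log(inhibitor)-response fits, three independent experiments.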

[5] = Selectivity index, ratio of IC50 for human A549 cells to IC50 for chloroquine-resistant Plasmodium falciparum W2; assay type: toxicity; conditions: read-out: Selectivity Index; outline: as §2

SMILES | IC50 [1] | IC50 [2] | IC50 [3] | selectivity ratio [4] | selectivity ratio [5]
COc1cccc2c1C(=O)c1c(O)c3c(c(O)c1C2=O)C[C@@](O)(C(=O)CO)C[C@@H]3O[C@H]1C[C@H](N)[C@H](O)[C@H](C)O1 [DOXORUBICIN] | 5.7 µM | 5.5 µM | – | – | –
COc1cccc(C(c2ccc(F)c(Cl)c2)N2CCN(c3ncnc4sc5c(c34)CCCC5)CC2)c1O (stereo not drawn) | – | – | 1.17 µM | – | –
COc1cccc(C(c2ccc(C)cc2)N2CCN(c3ncnc4sc5c(c34)CCCC5)CC2)c1O (stereo not drawn) | – | – | 3.96 µM | – | –
Oc1ccccc1C(c1ccc(F)c(F)c1)N1CCN(c2ncnc3sc4c(c23)CCCC4)CC1 (stereo not drawn) | 12.7 µM | 8.7 µM | 1.04 µM | 12.3 | 8.43
Oc1ccccc1C(c1ccc(C(F)(F)F)cc1)N1CCN(c2ncnc3sc4c(c23)CCCC4)CC1 (stereo not drawn) | – | – | 1.37 µM | – | –
Oc1ccccc1C(c1ccc(F)cc1)N1CCN(c2ncnc3sc4c(c23)CCCC4)CC1 (stereo not drawn) | – | – | 1.62 µM | – | –
COc1cccc(C(c2ccc(F)cc2)N2CCN(c3ncnc4sc5c(c34)CCCC5)CC2)c1O (stereo not drawn) | – | – | 2.26 µM | – | –
Oc1ccccc1C(c1ccc(OC(F)(F)F)cc1)N1CCN(c2ncnc3sc4c(c23)CCCC4)CC1 (stereo not drawn) | 9.1 µM | 7.2 µM | 1.18 µM | 7.7 | 6.09
COc1cccc(C(c2ccc(F)c(F)c2)N2CCN(c3ncnc4sc5c(c34)CCCC5)CC2)c1O (stereo not drawn) | – | – | 1.13 µM | – | –
Oc1ccccc1C(c1ccc(F)c(Cl)c1)N1CCN(c2ncnc3sc4c(c23)CCCC4)CC1 (stereo not drawn) | 6.4 µM | 8.5 µM | 1.06 µM | 6.03 | 8.01
COc1cccc(C(c2ccc(OC(F)(F)F)cc2)N2CCN(c3ncnc4sc5c(c34)CCCC5)CC2)c1O (stereo not drawn) | – | – | 1.22 µM | – | –
COc1cccc(C(c2ccc(C(F)(F)F)cc2)N2CCN(c3ncnc4sc5c(c34)CCCC5)CC2)c1O (stereo not drawn) | 7.1 µM | 7.3 µM | 0.749 µM | 9.59 | 9.86
Cc1ccc(C(c2ccccc2O)N2CCN(c3ncnc4sc5c(c34)CCCC5)CC2)cc1 (stereo not drawn) | – | – | 1.34 µM | – | –
COc1ccc(C(c2cccc(OC)c2O)N2CCN(c3ncnc4sc5c(c34)CCCC5)CC2)cc1 (stereo not drawn) | – | – | 6.41 µM | – | –
COc1ccc(C(c2ccccc2O)N2CCN(c3ncnc4sc5c(c34)CCCC5)CC2)cc1 (stereo not drawn) | – | – | 2.42 µM | – | –
COc1cccc(C(c2ccc(Cl)c(Cl)c2)N2CCN(c3ncnc4sc5c(c34)CCCC5)CC2)c1O (stereo not drawn) | – | – | 1.34 µM | – | –
Oc1ccccc1C(c1ccc(Cl)c(Cl)c1)N1CCN(c2ncnc3sc4c(c23)CCCC4)CC1 (stereo not drawn) | 10.3 µM | 11.5 µM | 0.752 µM | 13.7 | 15.3
